Data: PMC8897028 (Acta Pharmaceutica Sinica. B, 2021)

What was measured:
HaCaT cells [1] = test: cell proliferation MTT assay, HaCaT cells; assay type: cell-based, human; conditions: IAB at 10 and 100 μmol/L with carvacrol 300 μmol/L, 24 h
In short: (§1)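 hTRPV3-transfected HEK293 or HaCaT cells were plated at 5 × 10^3 per well for 24 h, then exposed 24 h to TRPV3 activator and/or inhibitor in culture medium. MTT (5 mg/mL solution) was added for 4 h. Medium was removed, formazan dissolved in DMSO, and absorbance read at 490 nm.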

mTRPV3 L669A = molecular target: T1, mTRPV3 L669A (Mus musculus, UniProt Q8K424, L669A); test: whole-cell patch-clamp of mTRPV3 L669A mutant in HEK293 cells; assay type: cell-based; conditions: compound 50 μmol/L; 2-APB; compared with WT mTRPV3
T1 sequence (Q8K424 1-791 L669A): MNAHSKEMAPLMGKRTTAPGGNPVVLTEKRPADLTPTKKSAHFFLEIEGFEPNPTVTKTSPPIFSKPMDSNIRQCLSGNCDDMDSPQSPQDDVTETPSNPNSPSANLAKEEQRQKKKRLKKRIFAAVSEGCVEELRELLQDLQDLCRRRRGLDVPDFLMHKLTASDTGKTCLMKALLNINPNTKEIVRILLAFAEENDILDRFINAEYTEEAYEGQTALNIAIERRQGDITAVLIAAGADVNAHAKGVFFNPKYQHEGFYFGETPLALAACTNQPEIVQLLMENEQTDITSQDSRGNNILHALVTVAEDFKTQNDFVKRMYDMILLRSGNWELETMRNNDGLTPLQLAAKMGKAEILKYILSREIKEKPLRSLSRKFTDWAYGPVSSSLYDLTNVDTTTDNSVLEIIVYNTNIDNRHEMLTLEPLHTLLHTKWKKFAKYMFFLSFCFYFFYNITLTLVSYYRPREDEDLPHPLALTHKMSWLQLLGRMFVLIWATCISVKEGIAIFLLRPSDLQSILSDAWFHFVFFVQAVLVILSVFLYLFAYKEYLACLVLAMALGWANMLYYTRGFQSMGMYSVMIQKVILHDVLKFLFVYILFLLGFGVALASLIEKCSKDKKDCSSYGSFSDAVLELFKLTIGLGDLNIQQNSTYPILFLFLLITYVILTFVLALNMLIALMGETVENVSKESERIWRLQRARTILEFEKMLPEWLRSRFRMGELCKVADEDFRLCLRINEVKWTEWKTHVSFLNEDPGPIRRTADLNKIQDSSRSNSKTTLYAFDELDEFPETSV
In short: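 Mouse Trpv3 point mutants were made by site-directed mutagenesis, sequence-verified, and transiently expressed in HEK293 cells alongside wild-type mTRPV3. Whole-cell ramp recordings (−100 to +100 mV, 500 ms, holding 0 mV) were made at 22–24 °C. Currents were activated by 2-APB, and inhibition by 50 μmol/L test compound in the presence of 2-APB was compared with wild type; n = 3–8.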

hTRPA1 = hTRPA1 (Homo sapiens, UniProt O75762); test: whole-cell patch-clamp of TRPA1 currents in HEK293 cells; assay type: cell-based; conditions: compound 50 μmol/L; current evoked by AITC 300 μmol/L
In short: (§2)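 Human channel cDNAs were transiently transfected into HEK293 cells with Lipofectamine 2000. EGFP-positive cells were recorded whole-cell 18 h later at 22–24 °C with ~4.0 MΩ fire-polished pipettes. Cells were held at 0 mV with 500-ms ramps from −100 to +100 mV every 2 s. Test compound in perfusion solution was co-applied with agonist, and average current inhibition was summarised; n = 4–6.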

[2] = test system: HEK293 cells expressing hTRPV3; test: cell death assay; assay type: cell-based, human; conditions: 12 h, n = 4
In short: (§3)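 HEK293 cells 12 h after hTRPV3 transfection, or HaCaT cells, were seeded in six-well plates, randomly split into 6 groups, and treated 12 h in culture medium. Cells were detached with 0.25% trypsin (HEK293 1 min; HaCaT 7 min), centrifuged, and stained 30 min in PBS with Hoechst and PI. Five random fields per group were imaged. Death ratio = PI-labelled over Hoechst-labelled nuclei, averaged over five images; n = 4.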

hTRPV3 = molecular target: T2, hTRPV3 (Homo sapiens, UniProt Q8NET8); test: whole-cell patch-clamp of hTRPV3 currents expressed in HEK293 cells; assay type: cell-based; conditions: for inhibition of hTRPV3 channel current activated by 2-APB: compound 50 μmol/L, agonist 2-APB 50 μmol/L, n = 5; for Hill coefficient: inhibition of hTRPV3 currents evoked by 2-APB 50 μmol/L
T2 sequence (Q8NET8 1-790): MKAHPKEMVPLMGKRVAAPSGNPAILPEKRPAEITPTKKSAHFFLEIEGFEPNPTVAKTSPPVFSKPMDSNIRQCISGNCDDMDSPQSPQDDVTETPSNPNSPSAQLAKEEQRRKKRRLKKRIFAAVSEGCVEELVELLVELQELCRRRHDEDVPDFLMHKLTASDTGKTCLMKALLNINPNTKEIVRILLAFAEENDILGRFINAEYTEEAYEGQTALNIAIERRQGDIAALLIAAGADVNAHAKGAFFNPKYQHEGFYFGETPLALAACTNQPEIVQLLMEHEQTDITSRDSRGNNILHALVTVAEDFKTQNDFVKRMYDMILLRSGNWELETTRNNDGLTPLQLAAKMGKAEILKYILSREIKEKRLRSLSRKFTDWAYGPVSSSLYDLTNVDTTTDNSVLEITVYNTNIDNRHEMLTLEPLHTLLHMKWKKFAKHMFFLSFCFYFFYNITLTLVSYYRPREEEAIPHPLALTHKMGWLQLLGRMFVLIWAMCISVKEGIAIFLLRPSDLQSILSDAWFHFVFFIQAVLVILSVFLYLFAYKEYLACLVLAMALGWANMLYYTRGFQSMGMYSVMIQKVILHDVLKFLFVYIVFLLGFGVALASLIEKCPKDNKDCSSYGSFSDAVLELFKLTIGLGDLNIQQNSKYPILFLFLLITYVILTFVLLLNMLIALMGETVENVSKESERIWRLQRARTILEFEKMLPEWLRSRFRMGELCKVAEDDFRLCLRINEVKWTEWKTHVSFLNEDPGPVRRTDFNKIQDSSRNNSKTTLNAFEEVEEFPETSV
In short: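 Whole-cell currents were recorded from hTRPV3-transfected HEK293 cells (EGFP-identified, 18 h post-transfection) at 22–24 °C. Cells were held at 0 mV and ramped from −100 to +100 mV over 500 ms every 2 s. Currents were activated by 50 μmol/L 2-APB; test compound was added at 50 μmol/L or at 0.01–100 μmol/L. Outward current at +80 mV was fitted to a Hill equation for IC50; n = 5–8.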

hTRPV4 = hTRPV4 (Homo sapiens, UniProt Q9HBA0); test: whole-cell patch-clamp of TRPV4 currents in HEK293 cells; assay type: cell-based; conditions: compound 50 μmol/L; current elicited by 100 nmol/L GSK1016790A
In short: as §2

[3] = test system: HEK293 cells expressing hTRPV3; test: cell proliferation MTT assay, HEK293 cells transfected with hTRPV3; assay type: cell-based, human; conditions: IAB at 10 and 100 μmol/L with carvacrol 300 μmol/L, 24 h
In short: as §1

HaCaT cells [4] = test: cell death assay; assay type: cell-based, human; conditions: IAB added with carvacrol 300 μmol/L; 12 h
In short: as §3

Sequence of hTRPA1 (O75762 whole entry, the tested form may be a part): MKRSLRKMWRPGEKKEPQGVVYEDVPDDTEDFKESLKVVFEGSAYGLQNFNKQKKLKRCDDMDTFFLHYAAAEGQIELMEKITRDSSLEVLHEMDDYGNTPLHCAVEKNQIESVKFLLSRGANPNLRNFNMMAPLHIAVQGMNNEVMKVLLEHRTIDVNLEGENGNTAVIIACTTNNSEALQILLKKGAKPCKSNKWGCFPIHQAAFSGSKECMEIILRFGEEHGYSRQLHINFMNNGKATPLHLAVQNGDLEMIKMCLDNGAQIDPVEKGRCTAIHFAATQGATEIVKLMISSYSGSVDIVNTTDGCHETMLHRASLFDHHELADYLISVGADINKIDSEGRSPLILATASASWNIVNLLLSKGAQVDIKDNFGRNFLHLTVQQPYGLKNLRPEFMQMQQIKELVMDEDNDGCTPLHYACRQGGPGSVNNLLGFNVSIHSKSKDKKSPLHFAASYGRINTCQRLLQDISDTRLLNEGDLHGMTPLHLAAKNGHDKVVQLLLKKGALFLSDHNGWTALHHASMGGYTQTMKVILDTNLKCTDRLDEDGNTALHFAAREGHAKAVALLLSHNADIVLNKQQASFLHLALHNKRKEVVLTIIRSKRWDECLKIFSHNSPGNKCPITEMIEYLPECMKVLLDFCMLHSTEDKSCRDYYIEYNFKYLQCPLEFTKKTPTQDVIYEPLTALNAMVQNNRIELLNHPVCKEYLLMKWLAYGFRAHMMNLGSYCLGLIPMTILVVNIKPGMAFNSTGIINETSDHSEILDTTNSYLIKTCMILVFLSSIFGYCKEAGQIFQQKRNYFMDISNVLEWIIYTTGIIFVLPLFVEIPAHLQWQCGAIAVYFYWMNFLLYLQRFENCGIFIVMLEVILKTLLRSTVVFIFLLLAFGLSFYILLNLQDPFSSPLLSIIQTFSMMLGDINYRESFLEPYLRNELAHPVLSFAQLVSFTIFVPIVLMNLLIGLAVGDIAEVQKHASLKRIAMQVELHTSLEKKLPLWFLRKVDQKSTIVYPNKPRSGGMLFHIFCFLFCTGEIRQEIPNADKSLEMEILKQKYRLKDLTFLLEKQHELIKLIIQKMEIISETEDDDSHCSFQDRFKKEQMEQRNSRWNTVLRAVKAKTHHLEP
Sequence of hTRPV4 (Q9HBA0 whole entry): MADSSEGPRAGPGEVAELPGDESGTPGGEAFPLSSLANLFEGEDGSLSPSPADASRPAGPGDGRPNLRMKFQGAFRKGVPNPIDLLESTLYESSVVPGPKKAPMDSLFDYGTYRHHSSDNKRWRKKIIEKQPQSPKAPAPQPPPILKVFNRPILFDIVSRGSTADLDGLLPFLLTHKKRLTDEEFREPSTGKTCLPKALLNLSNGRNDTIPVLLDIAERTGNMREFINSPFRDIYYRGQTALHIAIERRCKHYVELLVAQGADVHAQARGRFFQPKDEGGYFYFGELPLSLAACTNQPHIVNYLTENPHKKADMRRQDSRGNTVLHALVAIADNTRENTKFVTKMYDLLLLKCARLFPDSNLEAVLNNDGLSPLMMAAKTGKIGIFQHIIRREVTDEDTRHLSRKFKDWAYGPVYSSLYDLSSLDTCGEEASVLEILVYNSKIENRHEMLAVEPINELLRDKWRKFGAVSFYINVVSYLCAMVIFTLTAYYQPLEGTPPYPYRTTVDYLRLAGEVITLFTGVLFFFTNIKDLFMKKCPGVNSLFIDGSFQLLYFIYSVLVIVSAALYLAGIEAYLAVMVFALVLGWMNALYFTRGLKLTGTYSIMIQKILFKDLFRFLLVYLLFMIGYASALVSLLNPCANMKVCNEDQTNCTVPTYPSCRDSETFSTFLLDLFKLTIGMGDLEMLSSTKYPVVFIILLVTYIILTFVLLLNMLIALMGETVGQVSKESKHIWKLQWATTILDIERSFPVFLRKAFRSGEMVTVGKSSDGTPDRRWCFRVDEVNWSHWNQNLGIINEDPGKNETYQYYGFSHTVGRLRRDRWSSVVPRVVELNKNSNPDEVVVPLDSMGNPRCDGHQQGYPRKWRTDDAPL

| Structure (SMILES) | reversal of overactive TRPV3-induced inhibition of cell proliferation (HaCaT cells [1]) | effect of mutation on compound-induced inhibition of mTRPV3 currents (mTRPV3 L669A) | inhibition of TRPA1 current (hTRPA1) | cell death ratio ([2]; IAB 10 μmol/L with carvacrol 300 μmol/L) | cell death ratio ([2]; IAB 100 μmol/L with carvacrol 300 μmol/L) | inhibition of hTRPV3 channel current activated by 2-APB (hTRPV3) | better potency of IAB versus IAA (hTRPV3; from hTRPV3 IC50 values) | Hill coefficient (hTRPV3) | inhibition of TRPV4 current (hTRPV4) | reversal of overactive TRPV3-induced inhibition of cell proliferation [3] | HaCaT cell death (HaCaT cells [4]) |
| --- | --- | --- | --- | --- | --- | --- | --- | --- | --- | --- | --- |
| O=C(/C=C/c1ccc(O)c(O)c1)O[C@@H]1[C@H](O)C[C@@](O)(C(=O)O)C[C@H]1OC(=O)/C=C/c1ccc(O)c(O)c1 [IAB, isochlorogenic acid B] | significantly reversed | no obvious effect | no inhibitory effect | 11.7 ± 0.9% | 9.9 ± 1.2% | ~86.4 ± 3.3% | 3 fold | 0.53 | no inhibitory effect | significantly reversed | dose-dependent reduction of HaCaT cell death |
| O=C(/C=C/c1ccc(O)c(O)c1)O[C@@H]1C[C@](O)(C(=O)O)C[C@@H](OC(=O)/C=C/c2ccc(O)c(O)c2)[C@H]1O [IAA, isochlorogenic acid A] | – | no obvious effect | no inhibitory effect | – | – | about 80.8 ± 2.1% | – | 0.50 | no inhibitory effect | – | – |
